According to ChEMBL document CHEMBL4325909, “Synthesis and evaluation of chalcone analogues containing a 4-oxoquinazolin-2-yl group as potential anti-tumor agents” (Eur J Med Chem, 2019):

What was measured:
HCT-116 [1] = experiment: Cytotoxicity against human HCT116 cells assessed as reduction in cell viability after 72 hrs by MTS assay; type: functional, cell-based; conditions: HCT-116, 72 h
How it was run: (§1)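 Cells kept in DMEM with 10% FBS at 37 °C, 5% CO2. Proliferation read by MTS (CellTiter 96 AQueous One) 72 h after exposure across a concentration range. IC50 is the concentration giving 50% proliferation inhibition. Triplicate wells, three independent experiments, mean ± SD.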

HCT-116 [2] = experiment: Cytotoxicity against human HCT116 cells assessed as reduction in cell viability at 20 uM after 72 hrs by MTS assay relative to control; type: functional
How it was run: (§2)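 Cells grown in DMEM with 10% FBS at 37 °C, 5% CO2, exposed to 20 μM for 72 h. Proliferation read by MTS and inhibition expressed relative to vehicle. ≥50% inhibition counted as active. Triplicate wells, three independent experiments.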

MCF7 [3] = experiment: Cytotoxicity against human MCF7 cells assessed as reduction in cell viability after 72 hrs by MTS assay; type: functional, cell-based; conditions: MCF7, 72 h; how it was run: as §1
MCF7 [4] = experiment: Cytotoxicity against human MCF7 cells assessed as reduction in cell viability at 20 uM after 72 hrs by MTS assay relative to control; type: functional; how it was run: as §2
MCF-10A = experiment: Cytotoxicity against human MCF10A cells assessed as reduction in cell viability after 72 hrs by MTS assay; type: cell-based
How it was run: (§3)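 MTS (CellTiter 96 AQueous One) proliferation read after 72 h of exposure across a concentration range. IC50 is the concentration giving 50% proliferation inhibition. Triplicate determinations in three independent experiments, mean ± SD.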

HT-29 = experiment: Cytotoxicity against human HT-29 cells assessed as reduction in cell viability after 72 hrs by MTS assay; type: functional, cell-based; conditions: HT-29, 72 h; how it was run: as §3
MDA-MB-231 = experiment: Cytotoxicity against human MDA-MB-231 cells assessed as reduction in cell viability after 72 hrs by MTS assay; type: functional, cell-based; conditions: MDA-MB-231, 72 h; how it was run: as §3
A549 = experiment: Cytotoxicity against human A549 cells assessed as reduction in cell viability after 72 hrs by MTS assay; type: functional, cell-based; conditions: A549, 72 h; how it was run: as §3
HeLa = experiment: Cytotoxicity against human HeLa cells assessed as reduction in cell viability after 72 hrs by MTS assay; type: functional, cell-based; how it was run: as §3

Row | Structure (SMILES) | IC50 (HCT-116 [1]) [µM] | Activity (HCT-116 [2]) | IC50 (MCF7 [3]) [µM] | Activity (MCF7 [4]) | IC50 (MCF-10A) [µM] | IC50 (HT-29) [µM] | IC50 (MDA-MB-231) [µM] | IC50 (A549) [µM] | IC50 (HeLa) [µM]
1 | O=C(/C=C/c1ccc(Cl)cc1)c1nc2ccccc2c(=O)[nH]1 | 15.6 | >=50% | > 20 | >=50% |  |  |  |  | 
2 | O=C(/C=C/c1ccc([N+](=O)[O-])cc1)c1nc2ccccc2c(=O)[nH]1 | 13.2 | >=50% | > 20 | >=50% |  |  |  |  | 
3 | O=C(/C=C/c1nc2ccccc2c(=O)[nH]1)c1ccc(C(F)(F)F)cc1 | > 20 | < 50% | > 20 | < 50% |  |  |  |  | 
4 | O=C(/C=C/c1nc2ccccc2c(=O)[nH]1)c1ccccc1 | 5.47 | >=50% | 4.09 | >=50% |  |  |  |  | 
5 | O=C(/C=C/c1ccccn1)c1nc2ccccc2c(=O)[nH]1 | > 20 | >=50% | > 20 | >=50% |  |  |  |  | 
6 | Cc1ccccc1C(=O)/C=C/c1nc2ccccc2c(=O)[nH]1 | 4.14 | >=50% | 4.2 | >=50% | 6.19 | 6.45 | 10.5 | 13.3 | 10.4
7 | O=C(/C=C/c1cccnc1)c1nc2ccccc2c(=O)[nH]1 | > 20 | >=50% | > 20 | >=50% |  |  |  |  | 
8 | O=C(/C=C/c1nc2ccccc2c(=O)[nH]1)c1ccc(Cl)c(Cl)c1 | 17 | >=50% | 8.21 | >=50% |  |  |  |  | 
9 | COc1ccc(/C=C/C(=O)c2nc3ccccc3c(=O)[nH]2)cc1OC | > 20 | < 50% | > 20 | < 50% |  |  |  |  | 
10 | COc1ccccc1/C=C/C(=O)c1nc2ccccc2c(=O)[nH]1 | > 20 | < 50% | > 20 | >=50% |  |  |  |  | 
11 | O=C(/C=C/c1ccc(Br)cc1)c1nc2ccccc2c(=O)[nH]1 | > 20 | >=50% | > 20 | >=50% |  |  |  |  | 
12 | COc1ccccc1C(=O)/C=C/c1nc2ccccc2c(=O)[nH]1 | 3.91 | >=50% | 4.3 | >=50% | 5.26 | 6.71 | 15.7 | 13.7 | 13.4
13 | COc1cc(OC)c(C(=O)/C=C/c2nc3ccccc3c(=O)[nH]2)c(OC)c1 | 5.57 | >=50% | 5.02 | >=50% |  |  |  |  | 
14 | COc1ccc(/C=C/C(=O)c2nc3ccccc3c(=O)[nH]2)cc1 | > 20 | < 50% | > 20 | < 50% |  |  |  |  | 
15 | O=C(/C=C/c1ccncc1)c1nc2ccccc2c(=O)[nH]1 | > 20 | >=50% | > 20 | < 50% |  |  |  |  | 
16 | O=C(/C=C/c1ccc(F)cc1)c1nc2ccccc2c(=O)[nH]1 | 15.2 | >=50% | > 20 | >=50% |  |  |  |  | 
17 | Cc1ccc(C(=O)/C=C/c2nc3ccccc3c(=O)[nH]2)c(C)c1 | 4.77 | >=50% | 4.5 | >=50% | 5.47 | 12.5 | 15.3 | 13.3 | 9.55
18 | O=C(/C=C/c1nc2ccccc2c(=O)[nH]1)c1ccc(O)cc1 | 4.11 | >=50% | 4.92 | >=50% | 6.12 | 10.7 | 16.5 | 15.1 | 9.44
19 | O=C(/C=C/c1nc2ccccc2c(=O)[nH]1)c1ccc(Cl)cc1 | 6.1 | >=50% | 6.09 | >=50% |  |  |  |  | 

Row | Structure (SMILES) | IC50 (HCT-116 [1]) [µM] | Activity (HCT-116 [2]) | IC50 (MCF7 [3]) [µM] | Activity (MCF7 [4]) | IC50 (MCF-10A) [µM] | IC50 (HT-29) [µM] | IC50 (MDA-MB-231) [µM] | IC50 (A549) [µM] | IC50 (HeLa) [µM]
20 | COc1ccc(C(=O)/C=C/c2nc3ccccc3c(=O)[nH]2)c(OC)c1 | 4.08 | >=50% | 4.49 | >=50% | 9.14 | 8.77 | 14.3 | 15.5 | 12.7
21 | N#Cc1ccc(/C=C/C(=O)c2nc3ccccc3c(=O)[nH]2)cc1 | 19.8 | >=50% | > 20 | >=50% |  |  |  |  | 
22 | O=C(/C=C/c1nc2ccccc2c(=O)[nH]1)c1ccc(F)cc1 | > 20 | < 50% | > 20 | < 50% |  |  |  |  | 
23 | Cc1ccc(C(=O)/C=C/c2nc3ccccc3c(=O)[nH]2)cc1 | 5.75 | >=50% | 9.44 | >=50% |  |  |  |  | 
24 | COc1cccc(/C=C/C(=O)c2nc3ccccc3c(=O)[nH]2)c1 | 14.7 | >=50% | 15.5 | >=50% |  |  |  |  | 
25 | COc1cc(/C=C/C(=O)c2nc3ccccc3c(=O)[nH]2)cc(OC)c1 | 15.8 | >=50% | 16.8 | >=50% |  |  |  |  | 
26 | COc1ccc(/C=C/C(=O)c2nc3ccccc3c(=O)[nH]2)c(OC)c1 | > 20 | < 50% | > 20 | < 50% |  |  |  |  | 
27 | COc1cc(C(=O)/C=C/c2nc3ccccc3c(=O)[nH]2)ccc1O | 4.58 | >=50% | 6.05 | >=50% |  |  |  |  | 
28 | O=C(/C=C/c1cccs1)c1nc2ccccc2c(=O)[nH]1 | > 20 | >=50% | > 20 | >=50% |  |  |  |  | 
29 | Cc1ccc(/C=C/C(=O)c2nc3ccccc3c(=O)[nH]2)cc1 | > 20 | >=50% | > 20 | < 50% |  |  |  |  | 
30 | O=c1[nH]cc(F)c(=O)[nH]1 [FLUOROURACIL] |  |  |  |  | > 20 | 9.99 | > 20 | 15 | > 20
31 | COc1cc(C(=O)/C=C/c2nc3ccccc3c(=O)[nH]2)cc(OC)c1OC | 12.8 | >=50% | 13.9 | >=50% |  |  |  |  | 
32 | COc1cccc(C(=O)/C=C/c2nc3ccccc3c(=O)[nH]2)c1 | 12 | >=50% | 12.9 | >=50% |  |  |  |  | 
33 | COc1cc(/C=C/C(=O)c2nc3ccccc3c(=O)[nH]2)cc(OC)c1OC | > 20 | >=50% | > 20 | < 50% |  |  |  |  | 
34 | O=C(/C=C/c1nc2ccccc2c(=O)[nH]1)c1ccc(Br)cc1 | 4.74 | >=50% | 3.75 | >=50% | 11.3 | > 20 | 18.3 | 19.5 | 16.1
35 | O=C(/C=C/c1ccccc1)c1nc2ccccc2c(=O)[nH]1 | > 20 | < 50% | > 20 | >=50% |  |  |  |  | 
36 | Nc1ccc(C(=O)/C=C/c2nc3ccccc3c(=O)[nH]2)cc1 | > 20 | < 50% | > 20 | < 50% |  |  |  |  | 
37 | O=C(/C=C/c1ccco1)c1nc2ccccc2c(=O)[nH]1 | > 20 | >=50% | > 20 | >=50% |  |  |  |  | 
38 | COc1ccc(C(=O)/C=C/c2nc3ccccc3c(=O)[nH]2)cc1 | 10 | >=50% | 10.2 | >=50% |  |  |  |  | 
